Measured values published in ChEMBL document CHEMBL2429829, “Inhibitors of the aminoglycoside 6'-N-acetyltransferase type Ib [AAC(6')-Ib] identified by in silico molecular docking” (Bioorg Med Chem Lett, 2013).
The source made the active and inactive calls. The rule behind the calls is not given here.

Key:
[1] = Inhibition of aminoglycoside 6'-N-acetyltransferase Ib (unknown origin)-mediated acetylation expressed in Escherichia coli using kanamycin A and acetyl CoA as substrate at 100 uM preincubated for 10 mins followed by enzyme addition by spectrophotometric analysis relative to control
In short: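 Enzyme: thioredoxin-fused AAC(6′)-Ib, arabinose-induced in E. coli, partially purified by DEAE ion exchange. Reaction: 20 mM Tris pH 7.5, 0.2 mM DTNB, 50 μM acetyl CoA, 18 μM kanamycin A, compound at 100 μM in 10% DMSO. Mix held 10 min at room temperature before enzyme added. CoA–SH release read at 412 nm. Percent inhibition from initial velocities versus no-compound reactions; mean of three experiments.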

[2] = Competitive inhibition of aminoglycoside 6'-N-acetyltransferase Ib (unknown origin) expressed in Escherichia coli using kanamycin A as substrate by Lineweaver-Burk plot analysis in presence of acetyl CoA
In short: (§1)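 Partially purified His-Patch thioredoxin-fused enzyme from E. coli (pBAD102, arabinose-induced), in 20 mM Tris pH 7.5 with 0.2 mM DTNB. Kanamycin A varied 3–18 μM with acetyl CoA fixed at 100 μM, at several inhibitor concentrations. Mix held 10 min at room temperature before enzyme. Initial rates followed at 412 nm, mode assigned from Lineweaver-Burk plots, in triplicate.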

[3] = Non-competitive inhibition of aminoglycoside 6'-N-acetyltransferase Ib (unknown origin) expressed in Escherichia coli using acetyl CoA as substrate by Lineweaver-Burk plot analysis in presence of kanamycin A
In short: as §1, with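 “Acetyl CoA” for “Kanamycin A”, “5–72” for “3–18”, “kanamycin A” for “acetyl CoA”, “25” for “100”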

[4] = Inhibition of aminoglycoside 6'-N-acetyltransferase Ib (unknown origin)-mediated acetylation expressed in Escherichia coli using 3 to 18 uM kanamycin A and 100 uM acetyl CoA as substrate preincubated for 10 mins followed by enzyme addition by spectrophotometric analysis
In short: (§2)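 Enzyme partially purified on DEAE from arabinose-induced E. coli, in 20 mM Tris pH 7.5 with 0.2 mM DTNB and 10% DMSO. Inhibitor at a range of concentrations, kanamycin A 3–18 μM, acetyl CoA 100 μM. 10 min room-temperature preincubation before enzyme. CoA-SH release read at 412 nm. Ki from initial velocities by nonlinear regression, in triplicate.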

[5] = Inhibition of aminoglycoside 6'-N-acetyltransferase Ib (unknown origin)-mediated acetylation expressed in Escherichia coli using 5 to 72 uM acetyl CoA and 25 uM kanamycin A as substrate preincubated for 10 mins followed by enzyme addition by spectrophotometric analysis
In short: as §2, with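 “concentrations, acetyl CoA 5–72 μM,” for “concentrations,”, “25” for “3–18 μM, acetyl CoA 100”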

[6] = Inhibition of aminoglycoside 6'-N-acetyltransferase Ib (unknown origin)-mediated acetylation expressed in Escherichia coli using kanamycin A and acetyl CoA as substrate at 100 uM preincubated for 10 mins followed by enzyme addition by spectrophotometric analysis in presence of Triton X-100
In short: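 Compound at 100 μM in 10% DMSO, with 20 mM Tris pH 7.5, 0.2 mM DTNB, 50 μM acetyl CoA, 18 μM kanamycin A and 0.01% Triton X-100. Preincubated 10 min at room temperature, then partially purified enzyme added. Absorbance at 412 nm gave initial velocities. Percent inhibition taken against compound-free reactions, mean of three experiments.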

Compound	inhibition [1] [%]	Ki [2] [µM]	Ki [3] [µM]	Ki [4] [µM]	Ki [5] [µM]	inhibition [6]
O=C(O)c1ccccc1-c1ccc(C=C2C(=O)N(c3ccccc3)C(=S)N(c3ccccc3)C2=O)o1	52	12	35			
O=C1NC(=O)N(c2ccc(Cl)cc2)C(=O)/C1=C\c1ccco1	60			33	74	
Cc1cccc(N2C(=O)/C(=C/c3ccccc3OCc3ccc(C(=O)O)cc3)C(=O)NC2=S)c1	27	141	267			
Cc1cccc(N2C(=O)/C(=C/c3ccc(OCc4cccc(C(=O)O)c4)cc3)C(=O)NC2=S)c1	33			84	97	
O=C1/C(=C/c2ccco2)C(=O)N(c2ccc(Br)cc2)C(=S)N1c1ccccc1						inactive
Cc1ccc(N2C(=O)NC(=O)/C(=C\c3ccccc3OCc3ccc(C(=O)O)cc3)C2=O)cc1	30			157	258	
O=C1NC(=O)N(c2ccc(O)cc2)C(=O)/C1=C/c1ccccc1OCc1ccc(C(=O)O)cc1	30			129	292	
